Screens (PubChem)
OX1R antag-1: antagonists of human orexin 1 receptor (OX1R); O43613; OX1R-expressing cells, FRET antagonist read-out; inhibition, % at 6.6 µM; 1.8% of 330,000 active; AID 485270; in the data active = inhibition mostly above about 38%, no sharp cut-off; inactive = mostly below about 40%;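 note: 0% = agonist challenge alone and 100% = reference antagonist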
CHO parental Ca: counter-screen: ATP calcium response change in parental CHO cells; parental CHO-K1, ATP-induced calcium, Fluo-8 fluorescence; inhibition, % at 5.6 µM; 0.63% of 330,000 active; AID 463079;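 active = inhibition above that plate's mean sample inhibition plus 3 SD, cut at about 26% in these data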;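 note: 0% = ATP-challenged DMSO wells and 100% = DMSO wells without ATP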
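Assay system – parental CHO cells · Reagent – ATP stimulus · Detection – intracellular calcium via Fluo-8 no-wash fluorescent dye · Evaluation – percent inhibition of ATP-evoked calcium rise, normalized to controls · Controls – ATP wells versus no-ATP DMSO wells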
TAAR1 antag: antagonists of human TAAR1; inhibition, % at 3 µM; CHO RD-HGA16 TAAR1, Fluo-8 calcium fluorescence, antagonist; 1.5% of 360,000 active; Q96RJ0;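 active = inhibition above a per-plate cutoff, the mean inhibition of test compounds on that plate plus 3 SD, cut at about 49% in these data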;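 note: 0% = DMSO plus EC80 beta-PEA response and 100% = DMSO alone without agonist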
Target sequence (Q96RJ0 whole entry, looked up): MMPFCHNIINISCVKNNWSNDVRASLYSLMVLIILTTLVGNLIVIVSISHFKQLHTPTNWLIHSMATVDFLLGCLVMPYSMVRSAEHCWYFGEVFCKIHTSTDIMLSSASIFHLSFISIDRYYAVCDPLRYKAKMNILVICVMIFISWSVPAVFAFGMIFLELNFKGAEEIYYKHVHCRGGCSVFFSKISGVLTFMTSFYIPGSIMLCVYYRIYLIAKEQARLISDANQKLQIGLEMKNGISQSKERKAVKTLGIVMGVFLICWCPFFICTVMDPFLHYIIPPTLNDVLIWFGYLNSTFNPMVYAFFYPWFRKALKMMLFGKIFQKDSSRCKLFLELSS
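System: CHO RD-HGA16 cells bearing hTAAR1. Reagent: EC80 β-phenethylamine stimulus. Schedule: seeding 17-24 h prior, 75-min 37 °C, 30-min RT dye loading. Signal: Fluo-8 intracellular calcium dye fluorescence, real-time kinetic reads. Read-out: % inhibition from peak post-agonist over basal fluorescence ratio. Benchmarks: vehicle wells and EC80 agonist wells. Replicates: n of 1.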
GPR7 antagonist: human neuropeptides B/W receptor 1 antagonism; 1.1% of 290,000 active; P48145; GPR7-expressing cells, fluorescence antagonist assay; inhibition, % at 4.4 µM; in the data active = inhibition above about 16%, passing the limit was not always enough;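 note: cells stimulated with the agonist NPW; 0% = agonist with vehicle and 100% = vehicle without agonist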
Target sequence (P48145 whole entry, looked up): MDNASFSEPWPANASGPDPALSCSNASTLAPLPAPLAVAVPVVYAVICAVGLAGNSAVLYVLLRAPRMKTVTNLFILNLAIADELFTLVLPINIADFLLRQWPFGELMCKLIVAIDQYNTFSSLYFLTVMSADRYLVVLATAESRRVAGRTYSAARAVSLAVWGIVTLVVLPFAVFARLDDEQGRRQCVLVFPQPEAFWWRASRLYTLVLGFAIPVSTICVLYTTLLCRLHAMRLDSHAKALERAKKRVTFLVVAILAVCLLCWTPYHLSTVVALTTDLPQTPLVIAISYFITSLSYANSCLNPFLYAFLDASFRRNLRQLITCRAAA
OX1R antag-2: antagonists of human orexin 1 receptor. AID 434989. O43613. 0.43% of 330,000 active. inhibition, % at 5 µM. CHO/OX1R cells, Fluo-8 calcium fluorescence, orexin A;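 active = inhibition above its plate's threshold, mean inhibition of all tested compounds on the plate plus 3 SD, cut at about 37% in these data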;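 note: 0% = orexin A challenge wells and 100% = SB-334867-A antagonist wells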
TAAR1 ag: human TAAR1 agonism; Q96RJ0; CHO RD-HGA16 TAAR1, Fluo-8 calcium fluorescence; vehicle wells 0%, saturating PEA agonist 100%; activation, % at 3 µM; 0.99% of 360,000 active; AID 624467;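 active = activation above the mean activation of all test compounds in the run plus 3 SD, cut at about 38% in these data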
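System: CHO-derived RD-HGA16 cells with stable Gα16 and human TAAR1. Times: 17-24 h plating, Fluo-8 75 min 37 °C, 30 min RT. Measured by: calcium-sensitive Fluo-8 signal, excitation 470-495, emission 515-575 nm. Read-out basis: % activation relative to PEA EC100 response. Control set: DMSO and PEA EC100. Repeats: no replicates (n 1).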
OX1R HTRF confirm: OX1R (human) antagonism, HTRF confirmed | 49% of 1,800 active | inhibition, % at 6.6 µM | shares compounds with OX1R antag-1 | OX1R-expressing cells, HTRF antagonist assay; in the data active = inhibition above about 55%;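 note: CHO cells expressing OX1R stimulated with orexin A at about EC80; 0% = agonist challenge alone and 100% = reference antagonist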
CHO-K1 HTRF cnt: signal in parental CHO-K1 cells, OX1R antagonist counter-screen; shares compounds with OX1R antag-1; HTRF counterscreen; inhibition, % at 6.6 µM; 48% of 1,800 active; in the data active = inhibition above about 17%;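 note: 0% = agonist challenge with vehicle and 100% = vehicle alone without agonist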
Active calls of the source: *; / = not tested or not shown. The list is not random: actives were taken first. Their share in the collection is about 4.6%.

SMILES	OX1R antag-1	CHO parental Ca	TAAR1 antag	GPR7 antagonist	OX1R antag-2	TAAR1 ag	OX1R HTRF confirm	CHO-K1 HTRF cnt
Cc1ccc2c(ccc[n+]2CC(=O)c2ccccc2)c1	83.8*	-7.9	-5.6	0.8	-14.9	4.2	39.5	40.0*
C/C(=N\Nc1cccc2cccnc12)c1ccccc1O	34.8	-17.4	4.3	-3.3	-18.4	11.3	/	/
NC(=O)C1CCN(C2=C(NS(=O)(=O)c3ccccc3)C(=O)c3ccccc3C2=O)CC1	129.5*	-6.3	10.3	9.3	-17.8	14.1	59.4*	75.6*
CCC(=O)OCCNc1cc(SCCC(=O)OC)c2nonc2c1[N+](=O)[O-]	83.9*	-1.7	-8.0	-3.7	-20.3	1.3	59.1*	78.1*
CCC(=O)OCCNc1cc(Sc2nccn2C)c2nonc2c1[N+](=O)[O-]	122.2*	30.3	23.9	7.9	34.5	-1.5	63.2*	89.8*
C(=C\c1ccccc1)/CN1CCN(C(c2ccccc2)c2nnnn2-c2ccc3c(c2)OCCO3)CC1 (configuration not stated)	/	/	-23.2	/	/	-0.5	/	/
CCN1C(=O)/C(=C/c2cc(C)n(C)c2C)SC1=Nc1ccc(OC)cc1	126.8*	-20.7	2.3	1.5	-46.1	8.0	26.2	15.5
Cc1cc(C)c(C#N)c(SCc2nnc(-c3ccccc3)o2)n1	80.7*	-11.2	4.3	0.4	23.4	1.7	42.5	1.6
CCn1cc(CN(C)C(=O)/C=C/c2ccc([N+](=O)[O-])cc2)c(C)n1	92.0*	-3.0	-12.0	-2.6	-0.3	3.9	34.9	35.1*
CC(NC(=O)Cn1cccc1C(=O)c1ccccc1)c1ccc2c(c1)OCCO2 (configuration not stated)	24.2	-2.9	-9.7	-5.4	-14.1	11.3	/	/
O=C(OCc1cn([C@H]2CN(C(=O)c3cccs3)[C@@H](c3ccccc3)C[C@@H]2O)nn1)c1ccccc1	/	/	-0.4	/	/	2.9	/	/
O=C1C(NS(=O)(=O)c2cccs2)=C(N2CCOCC2)C(=O)c2ccccc21	86.4*	0.5	-7.4	-7.7	5.6	-0.2	95.3*	63.1*
CC(=O)OCCNc1cc(SC(C)C)c2nonc2c1[N+](=O)[O-]	104.0*	-10.7	-20.4	-14.3	-24.8	0.8	45.8	71.6*
COC(=O)c1ccccc1COn1c(=O)c[n+]([O-])c2ccccc21	84.7*	-14.0	-6.8	-0.6	-23.9	2.6	31.1	29.4*
COc1ccc(OC)c(C(C)NC(=O)C(C)n2cc([N+](=O)[O-])cn2)c1 (configuration not stated)	0.7	-8.2	-12.9	/	-14.8	6.6	/	/
Cc1ccc(S(=O)(=O)NCCNc2ccc([N+](=O)[O-])cc2)cc1	10.2	7.4	4.7	16.7	-5.2	1.8	/	/
C[C@@H]1CN([C@H](C)CO)C(=O)CCCn2nncc2CO[C@H]1CN(C)C(=O)c1ccc2ccn(C)c2c1	/	/	-12.2	/	/	1.1	/	/
Cc1c(C)n(C)c2ccc(C(=O)Nc3cccc4ccccc34)cc12	84.7*	-17.5	3.6	-8.8	10.0	5.7	77.4*	9.7
O=C(NNC(=O)c1ccccc1Cl)c1ccccc1Cl	3.6	-16.2	-1.3	-12.6	-8.2	1.8	/	/
C=CCNC(=O)c1ccc(Sc2ccccc2)c([N+](=O)[O-])c1	36.4	-24.6	8.2	12.3	-26.2	9.4	/	/
Nc1ncnc2c1ncn2[C@@H]1O[C@H](C(=O)N[C@@H](CCc2ccccc2)C(=O)O)[C@@H](O)[C@H]1O	/	/	-9.5	/	/	1.1	/	/
CC(=O)n1c2ccccc2c2nc3ccccc3nc21	5.4	-3.6	/	-5.7	-27.7	/	/	/
Cc1cc(C)n(C(=O)c2cc([N+](=O)[O-])cc([N+](=O)[O-])c2)n1	103.5*	6.4	-19.2	-4.7	0.6	-2.0	70.6*	61.9*
CSc1nc(C)c2c(n1)N(c1ccc(F)cc1)CC2	8.1	2.3	-10.4	3.5	-5.6	5.4	/	/
FC(F)(F)c1ccccc1-c1nc(-c2ccncc2)no1	-1.2	-17.6	7.5	-18.1	-15.9	8.4	/	/
SMILES	OX1R antag-1	CHO parental Ca	TAAR1 antag	GPR7 antagonist	OX1R antag-2	TAAR1 ag	OX1R HTRF confirm	CHO-K1 HTRF cnt
CCn1cc(C(=O)N2CCN(c3ccc(F)cc3)CC2)c2cc(OC)c(OC)cc2c1=O	13.8	-15.4	2.7	-11.3	-17.4	-1.5	/	/
Nc1ccc2oc(-c3cccc4ccccc34)nc2c1	82.2*	-5.3	3.2	29.3	-3.7	20.9	67.7*	0.8
Cc1nc2[nH]onc2c2nccc(=O)c12	120.5*	-3.6	7.8	-6.5	-20.6	2.4	32.0	38.3*
O=c1c[n+]([O-])c2ccccc2n1OCc1ccccn1	128.6*	5.8	-2.3	-6.3	-7.7	4.8	40.1	54.8*
Cc1ccc2c(ccn3cc4c(c(=O)n(C)c(=O)n4C)c23)c1	86.0*	-16.6	-20.4	-12.3	-2.0	-1.6	87.8*	6.5
CC1(C(=O)Nc2ccc3c(c2)OCCO3)CN(S(C)(=O)=O)CC(=O)N1CCc1ccccc1 (configuration not stated)	/	/	-24.5	/	/	17.5	/	/
COc1cc(/C=C/c2sc3ccccc3[n+]2CCCS(=O)(=O)[O-])ccc1O	86.2*	5.7	1.1	15.6	9.3	8.9	58.9*	99.1*
CCN(CC)C(=O)C1=C(C)N(CCC2=CCCCC2)C(=O)C(CC(=O)NCc2cccs2)C1 (configuration not stated)	/	/	-7.8	/	/	-0.5	/	/
COc1ccc(-c2coc3c(C(=O)N4CCN(C)CC4)cccc23)c(C)c1	/	/	-0.7	/	/	2.8	/	/
Cc1cc(C)nc(-n2nc(C)cc2NC(=O)CN2CCCC(C)C2)n1 (configuration not stated)	21.9	-15.5	-10.2	-4.1	-5.9	10.9	/	/
CC(=O)N(Cc1c(C#N)c2ccccc2n1C)c1ccccc1	14.4	-12.2	-28.5	2.4	-20.9	5.0	/	/
O=C(NCc1ccccc1)[C@H]1CCCN1C(=O)[C@H]1CCCN1C(=O)c1cccc2ccccc12	/	/	1.6	/	/	0.5	/	/
COc1ccc(C2CC(=O)C(c3cccc(F)c3)=CN2Cc2ccccc2)cc1 (configuration not stated)	/	/	23.2	/	/	0.7	/	/
COCCNc1nc(NCCN2CCNC2=O)c2sc(-c3ccccc3)cc2n1	/	/	-0.2	/	/	0.1	/	/
COC(=O)[C@@]12C[C@@H](CC(=O)N3CCN(C(=O)c4ccco4)CC3)C(=O)N(Cc3ccc4c(c3)OCO4)C1=CCC(C)(C)C2	/	/	-8.7	/	/	6.0	/	/
CN(C)CCC1CCN(c2cc(C#N)c(C#N)cc2[N+](=O)[O-])CC1	118.4*	-16.2	-12.7	-11.3	-11.1	0.7	53.2	53.8*
COc1ccc(Nc2ccc(N3C(=O)CC(C)C3=O)cc2[N+](=O)[O-])cn1 (configuration not stated)	78.4*	11.7	-2.8	0.2	-13.3	4.6	41.2	38.9*
COc1cc(NC(=O)CN2CCN(C(=O)c3ccco3)CC2)c(C)cc1[N+](=O)[O-]	/	/	4.8	/	/	0.6	/	/
N#CC1=C(N)Oc2c(ccc3cccnc23)C1c1cccnc1 (configuration not stated)	96.1*	-20.0	-0.6	-9.3	-31.1	8.5	24.4	8.3
